{
  "source": "paper PMC3996760",
  "about": "(Brain research, 2014)",
  "key": {"[1]": {"details": "ref Munro et al., 2008, cited from earlier work"}, "male Wistar rats [2]": {"test_system": "male Wistar rats", "experiment": "Grip strength test", "assay_type": "in vivo", "details": "for GS grip strength: mean ± SEM", "procedure,_shortened": "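At 20 min post-dose, rats gripped a trapezoid wire grid on a grip-strength meter with their front paws and were lifted by the tail with increasing firmness until release. n=8 per group; one-way ANOVA.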"}, "male Wistar rats [3]": {"test_system": "male Wistar rats", "experiment": "Spontaneous locomotor activity test", "assay_type": "in vivo", "details": "for SLA total distance: 30 min recording, mean ± SEM"}, "male Wistar rats [4]": {"test_system": "male Wistar rats", "experiment": "Rotarod test", "assay_type": "in vivo", "details": "for RR time on rotarod: max 120 s, mean ± SEM"}, "[5]": {"experiment": "Quantification in rat plasma and brain tissue", "assay_type": "in vivo, Wistar rats", "details": "for brain estimated free concentration: total × free fraction"}, "male Wistar rats [6]": {"test_system": "male Wistar rats", "experiment": "Elevated plus maze test", "assay_type": "in vivo", "details": "for EPM % time on open arms / EPM number of closed arm entries: mean ± SEM", "procedure,_shortened": "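Maze 50 cm high, closed arms lit at 10 lux red. Rat placed centrally facing an enclosed arm and video-tracked for 5 min. Arm entry scored at 80% body crossing. One-way ANOVA; ANCOVA for % open-arm time with closed-arm entries as covariate; n=7.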"}, "male Wistar rats [7]": {"test_system": "male Wistar rats", "experiment": "Open field test", "assay_type": "in vivo", "details": "for OF total distance: 15 min; for OF total distance / OF % time in central zone: mean ± SEM; for OF % time in central zone: first 5 min"}, "male Wistar rats [8]": {"test_system": "male Wistar rats", "experiment": "Morris water maze test", "assay_type": "in vivo", "details": "acquisition, mean ± SEM", "procedure,_shortened": "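Pool 200 cm diameter, 23 °C water, platform submerged 2 cm. Four trials per block, max 120 s each, 60 s intertrial interval, pseudorandom starts. Escape latency video-tracked and averaged per rat per day; n=7.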"}, "α1β3γ2 GABAA receptors": {"target": "α1β3γ2 GABAA receptors (Rattus norvegicus, UniProt P18508+P62813)", "sequence (P62813 28-455)": "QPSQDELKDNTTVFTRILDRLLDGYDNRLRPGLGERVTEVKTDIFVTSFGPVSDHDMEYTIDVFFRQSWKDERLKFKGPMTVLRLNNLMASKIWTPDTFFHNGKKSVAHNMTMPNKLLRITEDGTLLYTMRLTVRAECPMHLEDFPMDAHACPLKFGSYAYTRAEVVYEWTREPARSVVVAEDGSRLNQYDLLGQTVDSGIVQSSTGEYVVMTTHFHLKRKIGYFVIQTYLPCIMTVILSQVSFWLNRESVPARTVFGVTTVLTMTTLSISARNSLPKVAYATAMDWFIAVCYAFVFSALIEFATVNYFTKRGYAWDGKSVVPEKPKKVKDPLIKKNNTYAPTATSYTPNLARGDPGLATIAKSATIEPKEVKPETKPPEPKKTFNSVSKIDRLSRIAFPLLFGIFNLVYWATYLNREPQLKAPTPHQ", "sequence (P18508 39-466)": "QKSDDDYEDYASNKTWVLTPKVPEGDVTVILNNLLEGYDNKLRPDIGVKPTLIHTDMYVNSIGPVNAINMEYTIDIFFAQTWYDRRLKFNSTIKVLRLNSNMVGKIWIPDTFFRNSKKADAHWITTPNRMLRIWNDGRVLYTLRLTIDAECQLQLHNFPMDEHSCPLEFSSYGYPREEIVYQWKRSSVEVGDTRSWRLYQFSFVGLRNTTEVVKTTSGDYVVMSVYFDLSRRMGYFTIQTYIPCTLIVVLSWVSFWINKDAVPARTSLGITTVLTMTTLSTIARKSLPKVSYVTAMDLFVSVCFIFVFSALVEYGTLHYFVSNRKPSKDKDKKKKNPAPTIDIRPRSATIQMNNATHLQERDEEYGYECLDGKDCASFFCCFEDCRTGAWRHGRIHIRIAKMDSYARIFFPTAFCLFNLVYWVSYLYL", "sequence (P63079 26-473 partner)": "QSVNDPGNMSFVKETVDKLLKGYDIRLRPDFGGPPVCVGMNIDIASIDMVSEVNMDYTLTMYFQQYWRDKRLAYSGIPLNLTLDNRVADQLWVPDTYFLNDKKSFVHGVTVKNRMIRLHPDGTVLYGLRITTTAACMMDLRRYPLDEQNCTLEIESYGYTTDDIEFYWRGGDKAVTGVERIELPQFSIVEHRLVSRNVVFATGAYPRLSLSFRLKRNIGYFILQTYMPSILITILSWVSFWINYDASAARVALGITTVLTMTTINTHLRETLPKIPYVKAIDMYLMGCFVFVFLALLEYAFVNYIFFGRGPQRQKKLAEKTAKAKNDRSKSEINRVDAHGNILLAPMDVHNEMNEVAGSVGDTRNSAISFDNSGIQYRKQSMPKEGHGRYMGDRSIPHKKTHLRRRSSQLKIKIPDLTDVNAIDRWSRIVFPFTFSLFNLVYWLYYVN", "assay_type": "cell-based", "details": "for in vitro efficacy: GABA EC3"}, "male Wistar rats [9]": {"test_system": "male Wistar rats", "experiment": "Peripheral nerve injury model", "assay_type": "in vivo"}},
  "note": "Entries after “also recorded” stand apart in the source; their conditions may differ. Like-named read-outs stand apart in the source and are kept apart here.",
  "data": [
    {"smiles": "Cc1ccc(-c2nc3ccc(C)cn3c2CC(=O)N(C)C)cc1", "note": "[zolpidem]", "values": [
      {"measurement": "activity in chronic constriction injury model", "setting": "[1]", "result": "completely inactive"}
    ]},
    {"smiles": "C[C@@H]1N=C(c2ccccc2F)c2cc(Br)ccc2NC1=O", "note": "[SH-I-048A, (S)-7-bromo-5-(2-fluorophenyl)-3-methyl-1Hbenzo[e][1,4]diazepin-2(3H)-one]", "values": [
      {"measurement": "GS grip strength", "setting": "male Wistar rats [2]; 10 mg/kg i.p.", "result": "2588.83 ± 169.52", "unit": "g/kg"},
      {"measurement": "effect on grip strength vs solvent", "setting": "male Wistar rats [2]; 2, 5 and 10 mg/kg, p=0.002, p<0.001, p=0.002", "result": "significant muscle relaxation"},
      {"measurement": "SLA total distance", "setting": "male Wistar rats [3]; 10 mg/kg i.p.", "result": "6.42 ± 2.26", "unit": "m"},
      {"measurement": "influence on total distance traveled during 30 min", "setting": "male Wistar rats [3]; 2, 5 and 10 mg/kg, one-way ANOVA p=0.061", "result": "did not reach statistical significance"},
      {"measurement": "distance traveled in second 5-min bin (5–10 min) vs solvent", "setting": "male Wistar rats [3]; 5 and 10 mg/kg, p=0.017 and p=0.008", "result": "traveled shorter distances than the solvent-treated animals"},
      {"measurement": "RR time on rotarod", "setting": "male Wistar rats [4]; 10 mg/kg i.p.", "result": "0.25 ± 0.16", "unit": "s"},
      {"measurement": "brain total concentration", "setting": "[5]; 0.5 mg/kg i.p., 20 min", "result": "231.12 ± 52.27", "unit": "nmol/kg"},
      {"measurement": "brain estimated free concentration", "setting": "[5]; 0.5 mg/kg i.p., 20 min", "result": 3.26, "unit": "nmol/kg"},
      {"measurement": "brain total concentration", "setting": "[5]; 2 mg/kg i.p., 20 min", "result": "750.59 ± 307.14", "unit": "nmol/kg"},
      {"measurement": "brain estimated free concentration", "setting": "[5]; 2 mg/kg i.p., 20 min", "result": 10.60, "unit": "nmol/kg"},
      {"measurement": "brain total concentration", "setting": "[5]; 2 mg/kg i.p., 60 min", "result": "739.37 ± 182.94", "unit": "nmol/kg"},
      {"measurement": "brain estimated free concentration", "setting": "[5]; 2 mg/kg i.p., 60 min", "result": 10.45, "unit": "nmol/kg"},
      {"measurement": "brain total concentration", "setting": "[5]; 10 mg/kg i.p., 20 min", "result": "2096.33 ± 858.32", "unit": "nmol/kg"},
      {"measurement": "brain estimated free concentration", "setting": "[5]; 10 mg/kg i.p., 20 min", "result": 29.62, "unit": "nmol/kg"},
      {"measurement": "brain total concentration", "setting": "[5]; 10 mg/kg i.p., 60 min", "result": "1035.23 ± 421.19", "unit": "nmol/kg"},
      {"measurement": "brain estimated free concentration", "setting": "[5]; 10 mg/kg i.p., 60 min", "result": 14.63, "unit": "nmol/kg"},
      {"measurement": "EPM % time on open arms", "setting": "male Wistar rats [6]; 10 mg/kg i.p.", "result": "67.43 ± 12.34", "unit": "%"},
      {"measurement": "EPM number of closed arm entries", "setting": "male Wistar rats [6]; 10 mg/kg i.p.", "result": "4.00 ± 1.23"},
      {"measurement": "influence on EPM parameters, preliminary study", "setting": "male Wistar rats [6]; 0.5 and 2 mg/kg, data not shown", "result": "devoid of any influences"},
      {"measurement": "effect of treatment on number of closed arm entries", "setting": "male Wistar rats [6]; 2, 5 and 10 mg/kg, one-way ANOVA p=0.072", "result": "no significant effect"},
      {"measurement": "effect of treatment on percentage of time spent on open arms", "setting": "male Wistar rats [6]; 2, 5 and 10 mg/kg, one-way ANOVA p=0.095", "result": "not significant"},
      {"measurement": "OF total distance", "setting": "male Wistar rats [7]; 10 mg/kg i.p.", "result": "15.39 ± 5.35", "unit": "m"},
      {"measurement": "OF % time in central zone", "setting": "male Wistar rats [7]; 10 mg/kg i.p.", "result": "30.01 ± 15.49", "unit": "%"},
      {"measurement": "effect on total distance traveled in open field vs solvent", "setting": "male Wistar rats [7]; 10 mg/kg only, Dunnett p<0.001", "result": "significantly decreased"},
      {"measurement": "effect on percent of time spent in the central zone", "setting": "male Wistar rats [7]; 0.2, 0.5, 2 and 10 mg/kg, p=0.669", "result": "not significantly affected"},
      {"measurement": "MWM latency Day 1", "setting": "male Wistar rats [8]; 10 mg/kg i.p. daily", "result": "102.11 ± 9.11", "unit": "s"},
      {"measurement": "MWM latency Day 2", "setting": "male Wistar rats [8]; 10 mg/kg i.p. daily", "result": "88.52 ± 9.40", "unit": "s"},
      {"measurement": "MWM latency Day 3", "setting": "male Wistar rats [8]; 10 mg/kg i.p. daily", "result": "62.98 ± 14.13", "unit": "s"},
      {"measurement": "MWM latency Day 4", "setting": "male Wistar rats [8]; 10 mg/kg i.p. daily", "result": "53.39 ± 14.74", "unit": "s"},
      {"measurement": "MWM latency Day 5", "setting": "male Wistar rats [8]; 10 mg/kg i.p. daily", "result": "42.65 ± 13.99", "unit": "s"},
      {"measurement": "in vitro efficacy", "setting": "α1β3γ2 GABAA receptors; concentration 1 nM", "result": 124, "unit": "%"},
      {"measurement": "in vitro efficacy", "setting": "α1β3γ2 GABAA receptors; concentration 10 nM", "result": 256, "unit": "%"},
      {"measurement": "approximated potentiation at estimated in vivo free brain concentration", "setting": "α1β3γ2 GABAA receptors; free concentration 3.26 nM (0.5 mg/kg i.p., 20 min), linear interpolation", "result": 157, "unit": "%"},
      {"measurement": "effect of Treatment on paw withdrawal threshold 48 h after surgery", "setting": "male Wistar rats [9]; 10 mg/kg, one to three doses, p=0.157", "result": "no significant effect"},
      {"measurement": "paw withdrawal threshold 24 h after injury vs solvent", "setting": "male Wistar rats [9]; three doses of 10 mg/kg (0, 12, 23 h), p=0.015", "result": "significantly higher paw withdrawal threshold; also recorded: reversed mechanical hyperalgesia"}
    ]},
    {"smiles": "CC(C)(C)OC(=O)c1cc2c(cn1)[nH]c1ccccc12", "note": "[β-CCt, t-butyl-β-carboline-3-carboxylate]", "values": [
      {"measurement": "effect of adding β-CCt on latency to fall from the revolving rod", "setting": "male Wistar rats [4]; β-CCt 30 mg/kg added to 10 and 25 mg/kg SH-I-048A, 0.5, 1 and 1.5 h", "result": "increased latency to fall"}
    ]},
    {"smiles": "CN1C(=O)CN=C(c2ccccc2)c2cc(Cl)ccc21", "note": "[diazepam, reference compound]", "values": [
      {"measurement": "GS grip strength", "setting": "male Wistar rats [2]; 2 mg/kg i.p.", "result": "1722.50 ± 197.65", "unit": "g/kg"},
      {"measurement": "SLA total distance", "setting": "male Wistar rats [3]; 2 mg/kg i.p.", "result": "7.17 ± 1.13", "unit": "m"},
      {"measurement": "RR time on rotarod", "setting": "male Wistar rats [4]; 2 mg/kg i.p.", "result": "41.70 ± 9.79", "unit": "s"},
      {"measurement": "EPM % time on open arms", "setting": "male Wistar rats [6]; 2 mg/kg i.p.", "result": "76.67 ± 6.67", "unit": "%"},
      {"measurement": "EPM number of closed arm entries", "setting": "male Wistar rats [6]; 2 mg/kg i.p.", "result": "4.09 ± 0.77"},
      {"measurement": "OF total distance", "setting": "male Wistar rats [7]; 2 mg/kg i.p.", "result": "24.50 ± 5.34", "unit": "m"},
      {"measurement": "OF % time in central zone", "setting": "male Wistar rats [7]; 2 mg/kg i.p.", "result": "3.09 ± 1.15", "unit": "%"},
      {"measurement": "MWM latency Day 1", "setting": "male Wistar rats [8]; 2 mg/kg i.p. daily", "result": "103.45 ± 10.64", "unit": "s"},
      {"measurement": "MWM latency Day 2", "setting": "male Wistar rats [8]; 2 mg/kg i.p. daily", "result": "92.82 ± 6.40", "unit": "s"},
      {"measurement": "MWM latency Day 3", "setting": "male Wistar rats [8]; 2 mg/kg i.p. daily", "result": "77.83 ± 15.52", "unit": "s"},
      {"measurement": "MWM latency Day 4", "setting": "male Wistar rats [8]; 2 mg/kg i.p. daily", "result": "59.02 ± 9.78", "unit": "s"},
      {"measurement": "MWM latency Day 5", "setting": "male Wistar rats [8]; 2 mg/kg i.p. daily", "result": "56.40 ± 10.20", "unit": "s"},
      {"measurement": "effect on hind paw hypersensitivity", "setting": "[1]; highest dose tested (10 mg/kg)", "result": "able to attenuate hind paw hypersensitivity"}
    ]}
  ]
}
